In ChEMBL document CHEMBL1938250, “The discovery of non-benzimidazole and brain-penetrant prolylcarboxypeptidase inhibitors” (Bioorg Med Chem Lett, 2012):
pIC50: −log10 of the molar value. Activity calls are given as the source filed them. No cut-off for these calls is given here.

Assays:
[1] = biological target: T1, Lysosomal Pro-X carboxypeptidase (Mus musculus, UniProt Q7TMR0); assay: Inhibition of PrCP-mediated conversion of Ang3 to Ang(2-7) in mouse plasma
T1 sequence (Q7TMR0 whole entry): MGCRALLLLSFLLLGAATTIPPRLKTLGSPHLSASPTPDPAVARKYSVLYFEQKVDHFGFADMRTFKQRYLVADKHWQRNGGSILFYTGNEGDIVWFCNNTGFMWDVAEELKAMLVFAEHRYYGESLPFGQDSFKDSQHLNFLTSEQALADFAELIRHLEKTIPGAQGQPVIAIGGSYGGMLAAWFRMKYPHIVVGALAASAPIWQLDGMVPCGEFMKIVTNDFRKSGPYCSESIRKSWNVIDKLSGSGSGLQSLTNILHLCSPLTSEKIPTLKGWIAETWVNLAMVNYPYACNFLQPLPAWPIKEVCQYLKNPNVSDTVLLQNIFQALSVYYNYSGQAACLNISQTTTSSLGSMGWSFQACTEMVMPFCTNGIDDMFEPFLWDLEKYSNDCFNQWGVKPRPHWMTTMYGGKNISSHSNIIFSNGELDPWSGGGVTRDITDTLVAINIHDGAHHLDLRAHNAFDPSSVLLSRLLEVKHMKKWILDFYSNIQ
Method in brief: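 Whole mouse plasma was pretreated with protease inhibitors to block non-PrCP conversion of angiotensin III. Inhibitor was then added, and the rate of conversion of AngIII to Ang(2–7) was compared with a vehicle-treated control.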

[2] = biological target: T1, Lysosomal Pro-X carboxypeptidase; assay: Inhibition of recombinant mouse PrCP using Mca-Ala-Pro-Lys(Dnp)-OH as substrate measured for 30 mins by continuous fluorometric assay
[3] = Half life in mouse at 1 mg/kg, iv and 2 mg/kg, po by LC-MS/MS analysis; assay type: ADME, organism-based; details: in vivo
Method in brief: (§1)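 Mice received 1 mg/kg IV (n = 2) or 2 mg/kg PO (n = 3). The formulation was 1 mg/mL in ethanol–PEG–water (20:40:40). Blood was deproteinized with acetonitrile and drug levels were measured by LC/MS/MS. Outputs were clearance, Vd, half-life, %F and dose-normalized oral AUC.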

[4] = Oral bioavailability in mouse at 2 mg/kg by LC-MS/MS analysis; assay type: ADME, organism-based; details: in vivo; method in brief: as §1
[5] = test system: Mus musculus; assay: Normalized AUC in mouse at 2 mg/kg, po by LC-MS/MS analysis; assay type: ADME, organism-based; parameters: dose 2 mg/kg, route oral; details: in vivo; method in brief: as §1
[6] = Clearance in mouse at 1 mg/kg, iv and 2 mg/kg, po by LC-MS/MS analysis; assay type: ADME, organism-based; details: in vivo; method in brief: as §1
[7] = Volume of distribution in mouse at 1 mg/kg, iv and 2 mg/kg, po by LC-MS/MS analysis; assay type: ADME, organism-based; details: in vivo
Method in brief: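 Mouse PK with the compound formulated at 1 mg/mL in ethanol–PEG–water (20:40:40). Given IV at 1 mg/kg (n = 2) and PO at 2 mg/kg (n = 3). Blood concentrations were measured by LC/MS/MS after protein precipitation with acetonitrile. Volume of distribution is reported in L/kg.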

[8] = Drug uptake in wild type MDR1A expressing CF1 mouse plasma at 30 mg/kg, po after 2 hrs; assay type: ADME, organism-based; parameters: dose 30 mg/kg, route oral
Method in brief: (§2)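 CF1 MDR1A wild-type and MDR1A(-/-) mice (n = 4 each) received a single 30 mg/kg oral dose. Plasma and brain concentrations (nM) were measured at 2 and 6 h post-dose. The brain/plasma ratio was derived for each time point.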

[9] = Drug uptake in wild type MDR1A expressing CF1 mouse plasma at 30 mg/kg, po after 6 hrs; assay type: ADME, organism-based; parameters: dose 30 mg/kg, route oral; method in brief: as §2
[10] = Drug uptake in wild type MDR1A expressing CF1 mouse brain at 30 mg/kg, po after 2 hrs; assay type: ADME, organism-based; parameters: dose 30 mg/kg, route oral; details: read-out: Drug uptake; method in brief: as §2
[11] = Drug uptake in wild type MDR1A expressing CF1 mouse brain at 30 mg/kg, po after 6 hrs; assay type: ADME, organism-based; parameters: dose 30 mg/kg, route oral; details: read-out: Drug uptake; method in brief: as §2
[12] = Ratio of drug level in brain to plasma in wild type MDR1A expressing CF1 mouse at 30 mg/kg, po after 2 hrs; assay type: ADME, organism-based; parameters: dose 30 mg/kg, route oral; details: read-out: BPR; method in brief: as §2
[13] = Ratio of drug level in brain to plasma in wild type MDR1A expressing CF1 mouse at 30 mg/kg, po after 6 hrs; assay type: ADME, organism-based; parameters: dose 30 mg/kg, route oral; details: read-out: BPR; method in brief: as §2
[14] = Drug uptake in MDR1A knock-out CF1 mouse plasma at 30 mg/kg, po after 2 hrs; assay type: ADME, organism-based; parameters: dose 30 mg/kg, route oral; method in brief: as §2
[15] = Drug uptake in MDR1A knock-out CF1 mouse plasma at 30 mg/kg, po after 6 hrs; assay type: ADME, organism-based; parameters: dose 30 mg/kg, route oral; method in brief: as §2
[16] = Drug uptake in MDR1A knock-out CF1 mouse brain at 30 mg/kg, po after 2 hrs; assay type: ADME, organism-based; parameters: dose 30 mg/kg, route oral; details: read-out: Drug uptake; method in brief: as §2
[17] = Drug uptake in MDR1A knock-out CF1 mouse brain at 30 mg/kg, po after 6 hrs; assay type: ADME, organism-based; parameters: dose 30 mg/kg, route oral; details: read-out: Drug uptake; method in brief: as §2
[18] = Ratio of drug level in brain to plasma in MDR1A knock-out CF1 mouse at 30 mg/kg, po after 2 hrs; assay type: ADME, organism-based; parameters: dose 30 mg/kg, route oral; details: read-out: BPR; method in brief: as §2
[19] = Ratio of drug level in brain to plasma in MDR1A knock-out CF1 mouse at 30 mg/kg, po after 6 hrs; assay type: ADME, organism-based; parameters: dose 30 mg/kg, route oral; details: read-out: BPR; method in brief: as §2
[20] = test system: Mus musculus; assay: Terminal plasma PrCP inhibition in eDIO mouse model at 10 mg/kg, sc administered for 7 days; assay type: functional; details: 168 h, route subcutaneous
[21] = test system: Mus musculus; assay: Induction of weight loss in wild type PrCP expressing mouse at 30 mg/kg, sc administered for 7 days; assay type: functional, organism-based; parameters: dose 30 mg/kg
Method in brief: (§3)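 Wild-type and PrCP knockout mice (n = 8 per group) received continuous subcutaneous infusion by pump for 7 days at 10 or 30 mg/kg. The vehicle was DMSO–1,2-propanediol (1:1 v/v). Body weight and food intake were recorded daily and compared with a vehicle group. Injection-site adverse events were noted, and terminal plasma drug concentration was measured.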

[22] = test system: Mus musculus; assay: Induction of weight loss in PrCP knock-out mouse at 30 mg/kg, sc administered for 7 days; assay type: functional, organism-based; parameters: dose 30 mg/kg; method in brief: as §3
[23] = test system: Mus musculus; assay: Induction of weight loss in wild type PrCP expressing mouse at 10 mg/kg, sc administered for 7 days; assay type: functional, organism-based; parameters: dose 10 mg/kg; method in brief: as §3
[24] = test system: Mus musculus; assay: Induction of weight loss in PrCP knock-out mouse at 10 mg/kg, sc administered for 7 days; assay type: functional, organism-based; parameters: dose 10 mg/kg; method in brief: as §3
[25] = test system: Mus musculus; assay: Inhibition of wild type PrCP in mouse plasma at 30 mg/kg, sc administered for 7 days by fluorescence analysis; assay type: functional; details: 168 h, route subcutaneous
[26] = test system: Mus musculus; assay: Inhibition of wild type PrCP in mouse plasma at 10 mg/kg, sc administered for 7 days by fluorescence analysis; assay type: functional; details: 168 h, route subcutaneous
[27] = species: Mus musculus; details: 10 mg/kg

In the case of C[C@H](NC(=O)CCN1CCC(c2nc(-c3ccccn3)no2)CC1)c1ccc(F)cc1, the pIC50 [1] was 6.46.

With C[C@H](NC(=O)[C@@H](NC(=O)C(C)(C)N)[C@@H](C)c1ccc(-c2ccccc2)cc1)c1ccc(Cl)cc1 the pIC50 [2] was 8.64 and the pIC50 [1] was 6.70.

For O=C(CCN1CCC(c2nc(-c3ccccn3)no2)CC1)NC(c1ccc(Cl)cc1)c1ccc(Cl)cc1, the half-life [3] was 0.7 h, the bioavailability [4] was 1.3% and the AUC/dose [5] was < 0.01 µM·kg·h/mg. The pIC50 [2] was 8.00, the pIC50 [1] was 6.52 and the clearance [6] was 105 mL/min/kg. The Vd [7] was 5.6 L/kg.

In the case of O=C(CCN1CCC(c2ccccc2)CC1)NC(c1ccncc1)c1ccc(Cl)cc1 (racemic), the pIC50 [2] was 8.68.

For CC(NC(=O)CCN1CCC(c2ccccc2)CC1)c1ccccc1-c1ccccc1 (centres undefined), the pIC50 [2] was 8.24.

For O=C(CCN1CCC(c2ccccc2)CC1)N1CCC[C@H]1c1nc2cc(Cl)c(Cl)cc2[nH]1, the pIC50 [1] was < 5.00.

With O=C(CCN1CCC(c2ccccc2)CC1)NC(c1ccc(Cl)cc1)C(F)(F)F (centres undefined) the pIC50 [2] was 7.85.

O=C(CCN1CCC(c2nc(-c3ccccn3)no2)CC1)NC(c1ccncc1)c1ccc(F)cc1 (racemic) gave a pIC50 [1] of 7.82.

For C[C@H](NC(=O)CCN1CCC(c2ccccc2)CC1)c1ccc(Br)cc1, the pIC50 [2] was 7.70.

Work on C[C@@H](c1ccc(-c2ccccc2)cc1)[C@H](N)C(=O)NC(c1ccncc1)c1ccc(Cl)cc1 (mixture of isomers) yielded a pIC50 [2] of 8.85 and a pIC50 [1] of 6.97.

C[C@@H](c1ccc(-c2ccccc2)cc1)[C@H](NC(=O)C(C)(C)N)C(=O)N1CCC[C@H]1c1nc2cc(Cl)c(Cl)cc2[nH]1 showed a pIC50 [1] of 7.59, a concentration at 2 h [8] of 306 nM and a concentration at 6 h [9] of 91 nM. The concentration at 2 h [10] was 4 nM, the concentration at 6 h [11] was 3 nM and the Kp at 2 h [12] was 0.01. The Kp at 6 h [13] was 0.04, the concentration at 2 h [14] was 186 nM and the concentration at 6 h [15] was 51 nM. For the same molecule, the concentration at 2 h [16] was 166 nM, the concentration at 6 h [17] was 185 nM and the Kp at 2 h [18] was 0.9. For the same molecule, the Kp at 6 h [19] was 3.6.

Work on C[C@@H](c1ccc(-c2ccccc2)cc1)[C@H](NC(=O)C(C)(C)N)C(=O)NC(c1ccncc1)c1ccc(Cl)cc1 (mixture of isomers) yielded a half-life [3] of 3.6 h, a pIC50 [2] of 9.40 and a pIC50 [1] of 8.22. The clearance [6] was 85 mL/min/kg and the Vd [7] was 21 L/kg.

In the case of C[C@@H](c1ccc(-c2ccccc2)cc1)[C@H](NC(=O)C(C)(C)N)C(=O)NC(c1ccc(Cl)cc1)C(F)F (mixture of isomers), the pIC50 [2] was 8.18 and the pIC50 [1] was 6.34.

With O=C(CCN1CCC(c2ccccc2)CC1)NC(c1ccc(Cl)cc1)c1ccc(Cl)cc1 the pIC50 [2] was 8.40 and the pIC50 [1] was 7.24.

In the case of O=C(CCN1CCC(c2nc(-c3ccccn3)no2)CC1)NC(c1ccc(Cl)cc1)C(F)F (racemic), the pIC50 [1] was 6.81.

Cn1cc(C(NC(=O)CCN2CCC(c3ccccc3)CC2)c2ccc(Cl)cc2)cn1 (racemic) showed a pIC50 [2] of 7.60.

O=C(CCN1CCC(c2nc(-c3ccccn3)no2)CC1)N1CCC[C@H]1c1nc2cc(Cl)c(Cl)cc2[nH]1 showed a pIC50 [2] of 8.40.

For CC(C)[C@H](NC(=O)CCN1CCC(c2ccccc2)CC1)c1ccc(Cl)cc1, the inhibition in vivo at 10 mg/kg [20] was 65%, the Activity [21] was “Active” and the Activity [22] was “Active”. For the same molecule, the Activity [23] was “inactive”, the Activity [24] was “inactive” and the inhibition in vivo at 30 mg/kg [25] was 85%. For the same molecule, the inhibition in vivo at 10 mg/kg [26] was 87%, the pIC50 [2] was 8.28 and the pIC50 [1] was 7.90. For the same molecule, the inhibition [27] was “inactive”.

Work on O=C(CCN1CCC(c2ccccc2)CC1)NC(c1ccc(Cl)cc1)C(F)F (centres undefined) yielded a pIC50 [2] of 7.77 and a pIC50 [1] of 7.77.

With C[C@@H](c1ccc(-c2ccccc2)cc1)[C@H](NC(=O)C(C)(C)N)C(=O)NC(c1ccc(Cl)cc1)C(F)(F)F (mixture of isomers) the half-life [3] was 4.4 h, the bioavailability [4] was 40% and the AUC/dose [5] was 0.19 µM·kg·h/mg. It also gave a clearance [6] of 78 mL/min/kg and a Vd [7] of 24 L/kg.

For C[C@H](NC(=O)CCN1CCC(c2ccccc2)CC1)c1ccc(Cl)cc1, the half-life [3] was 2.3 h, the bioavailability [4] was < 1% and the AUC/dose [5] was < 0.01 µM·kg·h/mg. The pIC50 [2] was 7.27, the pIC50 [1] was 6.62 and the clearance [6] was 185 mL/min/kg. For the same molecule, the Vd [7] was 27 L/kg.

For C[C@H](NC(=O)[C@@H](N)[C@@H](C)c1ccc(-c2ccccc2)cc1)c1ccc(Cl)cc1, the pIC50 [2] was 7.96 and the pIC50 [1] was 6.24.
